ChEMBL document CHEMBL1130204, “3 alpha-Hydroxy-3 beta-(phenylethynyl)-5 beta-pregnan-20-ones: synthesis and pharmacological activity of neuroactive steroids with high affinity for GABAA receptors” (J Med Chem, 1997)

Key:
[1] = target: GABA-A receptor; anion channel; experiment: In vitro inhibition of [35S]TBPS binding to gamma-aminobutyric-acid A receptor in rat brain cortical membranes in the presence of 5 uM GABA.; type: cell membranes, Membrane
Summary of the method: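 Rat cortical P2 membranes, washed in 200 mM NaCl/50 mM Na-K phosphate pH 7.4, incubated 90 min at room temperature with 2 nM [35S]TBPS, 5 µM GABA and test drug in DMSO (final 0.5%). Nonspecific binding taken with 2 µM unlabeled TBPS. Filtration, then scintillation counting. Partial vs full and one- vs two-component models chosen by F-test.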

Mus musculus [2] = experiment: Anticonvulsant potency that produces blockade of MES-induced seizures when administered intraperitoneally; type: functional; settings: ip
Summary of the method: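 Male NSA mice given steroid ip in 50% HP-β-CD 30 min before corneal electroshock (50 mA, 60 pulses/s, 0.8 ms pulses, 1 s). End-point is tonic hindlimb extension >90° within 30 s. Quantal dose-response; ED50 reported with 95% CI.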

Mus musculus [3] = experiment: Anticonvulsant potency that produces blockade of PTZ-induced seizures when administered intraperitoneally; type: functional; settings: ip
Summary of the method: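 Male NSA mice given steroid ip in 50% HP-β-CD 30 min before PTZ 85 mg/kg sc. Mice watched 30 min for forelimb clonus ≥3 s. Quantal dose-response; ED50 reported with 95% confidence interval.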

Mus musculus [4] = experiment: Percent of animals (n=8) not exhibiting PTZ-induced ( Pentylentetrazol protection) seizures 10 min following a 10 mg/kg ip dose of steroid.; type: functional; settings: route intraperitoneal
Summary of the method: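 Male NSA mice (15-20 g), n = 8. […] Mice watched 30 min for clonic seizure (forelimb clonus ≥3 s). Read-out is the percent of mice protected.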

Rattus norvegicus [5] = organism: Rattus norvegicus; experiment: (§1) The maximum inhibitory potency was calculated by fitting [35S]TBPS inhibition data to a sigmoid function (rat brain cortical P2 membranes); type: functional
Summary of the method: (§2)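 Rat cortical P2 membranes washed in 200 mM NaCl/50 mM Na-K phosphate pH 7.4, incubated 90 min at room temperature with 2 nM [35S]TBPS, 5 µM GABA and test drug in DMSO (final 0.5%). Nonspecific binding defined with 2 µM unlabeled TBPS. Filtration, scintillation counting. Fits to one- or two-component, full or partial inhibition models chosen by F-test; IC50 and Imax as mean ± SEM of individual experiments.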

[6] = Toxic dose that produces increase in hanging-wire failure; type: toxicity; settings: mouse
Summary of the method: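 Male NSA mice, 15–20 g, given steroid ip in 50% HP-β-CD 30 min before testing. Hanging wire of 2 mm diameter, 25 cm above padding. A pass means both hindpaws reach the wire within 5 s. Quantal scoring; TD50 with 95% confidence interval.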

[7] = target: T1, GABA-A receptor; alpha-1/beta-2/gamma-2 (Homo sapiens, UniProt P14867+P18507+P47870); experiment: Steroid potentiation of 5% GABA responses in Xenopus oocytes expressing human alpha-1-beta-2-gamma-2L subunits of GABA-A receptor; type: functional, cell-based, Oocyte
T1 sequence (P14867 whole entry): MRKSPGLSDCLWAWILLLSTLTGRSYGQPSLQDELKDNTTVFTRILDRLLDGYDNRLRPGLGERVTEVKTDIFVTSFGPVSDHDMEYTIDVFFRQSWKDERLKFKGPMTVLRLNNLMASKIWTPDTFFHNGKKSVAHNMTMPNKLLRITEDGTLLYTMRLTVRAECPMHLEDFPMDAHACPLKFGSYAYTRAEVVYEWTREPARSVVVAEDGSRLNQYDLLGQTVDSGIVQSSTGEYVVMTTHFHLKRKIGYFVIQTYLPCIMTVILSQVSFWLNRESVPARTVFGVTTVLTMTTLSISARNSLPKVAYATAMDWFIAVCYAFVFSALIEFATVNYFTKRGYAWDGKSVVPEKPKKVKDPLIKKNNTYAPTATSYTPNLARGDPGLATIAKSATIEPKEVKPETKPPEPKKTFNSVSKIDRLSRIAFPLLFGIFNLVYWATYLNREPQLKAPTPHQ
T1 sequence (P47870 whole entry): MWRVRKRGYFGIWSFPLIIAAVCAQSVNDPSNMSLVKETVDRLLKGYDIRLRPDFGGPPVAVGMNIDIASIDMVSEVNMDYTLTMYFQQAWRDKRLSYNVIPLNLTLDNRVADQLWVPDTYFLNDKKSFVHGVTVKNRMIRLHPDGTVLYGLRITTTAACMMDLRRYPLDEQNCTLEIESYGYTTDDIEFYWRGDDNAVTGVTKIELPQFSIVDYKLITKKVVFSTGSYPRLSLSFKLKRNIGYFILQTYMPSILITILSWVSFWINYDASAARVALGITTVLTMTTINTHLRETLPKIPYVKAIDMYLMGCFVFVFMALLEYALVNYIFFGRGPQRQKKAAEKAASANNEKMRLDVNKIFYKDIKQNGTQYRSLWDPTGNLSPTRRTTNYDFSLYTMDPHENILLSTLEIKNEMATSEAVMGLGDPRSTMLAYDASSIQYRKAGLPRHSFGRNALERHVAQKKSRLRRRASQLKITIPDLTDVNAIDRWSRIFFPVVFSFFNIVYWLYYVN
T1 sequence (P18507 whole entry): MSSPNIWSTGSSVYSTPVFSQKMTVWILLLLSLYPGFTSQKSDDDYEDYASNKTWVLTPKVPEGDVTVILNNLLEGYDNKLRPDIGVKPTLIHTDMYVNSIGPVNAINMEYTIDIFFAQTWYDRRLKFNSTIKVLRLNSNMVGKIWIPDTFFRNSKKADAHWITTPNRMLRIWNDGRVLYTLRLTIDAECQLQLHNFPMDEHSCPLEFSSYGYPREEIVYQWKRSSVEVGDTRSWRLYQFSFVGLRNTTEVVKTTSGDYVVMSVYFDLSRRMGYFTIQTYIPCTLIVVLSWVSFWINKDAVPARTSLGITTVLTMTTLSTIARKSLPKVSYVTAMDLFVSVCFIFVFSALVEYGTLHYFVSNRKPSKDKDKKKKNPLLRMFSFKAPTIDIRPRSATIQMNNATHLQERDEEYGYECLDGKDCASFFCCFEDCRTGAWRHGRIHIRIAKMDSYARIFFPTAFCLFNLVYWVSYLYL
Summary of the method: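 Xenopus oocytes injected with α1, β2, γ2L cRNAs (~1 ng each). Two-electrode voltage clamp at -70 mV in frog Ringer's, pH 7.4. GABA set to give about 5% of the maximal (1 mM GABA) current. Steroid stocks in DMSO diluted into Ringer's, DMSO 0.3%. Modulation is potentiation plus any direct steroid current, fitted to a four-parameter logistic. Mean ± SEM.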

[8] = target: GABA-A receptor; alpha-1/beta-2/gamma-2 (Homo sapiens) (UniProt P14867+P47870+P18507); experiment: Efficacy as fractional response (FR) relative to GABA maximum current elicited in the Xenopus oocytes; type: functional, cell-based; settings: Oocyte
Summary of the method: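 Xenopus oocytes expressing α1β2γ2L GABAA receptors (~1 ng each cRNA), two-electrode voltage clamp at -70 mV in frog Ringer's pH 7.4. GABA set to give ~5% of maximal current (1 mM GABA). Steroid co-applied with 0.3% DMSO. Response taken as potentiation plus any direct current, expressed as a fraction of GABA maximum, fit to a four-parameter logistic.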

[9] = Slope value was determined
[10] = target: GABA-A receptor; anion channel; experiment: (§3) In vitro inhibition of [35S]TBPS binding to Gamma-aminobutyric acid A receptor in rat brain cortical membranes in the presence of 5 uM GABA (low affinity); type: cell membranes, Membrane
Summary of the method: (§4)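 Rat cortical P2 membranes, washed in 200 mM NaCl/50 mM Na-K phosphate pH 7.4, incubated 90 min at room temperature with 2 nM [35S]TBPS, 5 µM GABA and test drug in DMSO (final 0.5%). Nonspecific binding taken with 2 µM unlabeled TBPS. Filtration, then scintillation counting. Partial vs full and one- vs two-component models chosen by F-test. IC50 and Imax come from individual experiments, given as mean ± SEM of 3–4.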

[11] = target: GABA-A receptor; anion channel; experiment: In vitro inhibition of [35S]TBPS binding to Gamma-aminobutyric acid A (GABA-A) receptor of rat brain cortical membranes in the presence of 5 uM GABA(high affinity); type: cell membranes, Membrane; summary of the method: as §4
[12] = target: T2, Gamma-aminobutyric acid receptor subunit gamma-1 (Rattus norvegicus, UniProt P23574); experiment: In vitro for inhibition of [35S]TBPS binding in rat brain cortical membranes in the presence of 5 uM GABA in two-component inhibition curve; type: functional, cell membranes, Membrane; summary of the method: as §4
T2 sequence (P23574 whole entry): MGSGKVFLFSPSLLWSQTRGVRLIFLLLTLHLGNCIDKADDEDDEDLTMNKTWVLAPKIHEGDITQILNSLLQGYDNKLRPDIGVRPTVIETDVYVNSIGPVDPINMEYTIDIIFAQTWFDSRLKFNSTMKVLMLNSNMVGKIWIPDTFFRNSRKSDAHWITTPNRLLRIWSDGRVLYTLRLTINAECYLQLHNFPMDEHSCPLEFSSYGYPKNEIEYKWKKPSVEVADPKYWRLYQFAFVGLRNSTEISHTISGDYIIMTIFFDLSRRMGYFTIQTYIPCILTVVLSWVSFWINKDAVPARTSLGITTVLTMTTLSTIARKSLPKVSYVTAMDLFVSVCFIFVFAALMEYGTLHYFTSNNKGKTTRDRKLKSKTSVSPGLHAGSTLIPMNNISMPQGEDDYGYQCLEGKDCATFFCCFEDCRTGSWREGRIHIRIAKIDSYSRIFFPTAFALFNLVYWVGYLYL

Rattus norvegicus [13] = organism: Rattus norvegicus; experiment: as §1; type: functional; summary of the method: as §4; remark: listed apart in the source
Rattus norvegicus [14] = organism: Rattus norvegicus; experiment: The maximum inhibitory potency was calculated by fitting [35S]TBPS inhibition data to a sigmoid function (rat brain cortical P2 membranes) (high affinity); type: functional; summary of the method: as §4
Rattus norvegicus [15] = organism: Rattus norvegicus; experiment: (§5) The maximum inhibitory potency was calculated by fitting [35S]TBPS inhibition data to a sigmoid function (rat brain cortical P2 membranes) (low affinity); type: functional; summary of the method: as §4
[16] = The slope value for efficacy and response
Summary of the method: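 Oocytes expressing α1β2γ2L GABAA receptors under two-electrode voltage clamp in frog Ringer's pH 7.4. GABA or steroid concentration-response data fitted to a four-parameter logistic equation to derive slope. Mean ± SEM.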

[17] = target: GABA-A receptor; anion channel; experiment: as §3; type: cell membranes, Membrane; summary of the method: as §2; remark: listed apart in the source
[18] = target: GABA-A receptor; anion channel; experiment: In vitro inhibition of [35S]TBPS binding to Gamma-aminobutyric acid A receptor in rat brain cortical membranes in the presence of 5 uM GABA (high affinity); type: cell membranes, Membrane; summary of the method: as §2
Rattus norvegicus [19] = organism: Rattus norvegicus; experiment: as §5; type: functional; summary of the method: as §2; remark: listed apart in the source
[20] = target: T2, Gamma-aminobutyric acid receptor subunit gamma-1; experiment: In vitro inhibition of [35S]-TBPS binding to Gamma-aminobutyric acid A receptor in rat brain cortical membranes in the presence of 5 uM GABA (low affinity); type: functional, cell membranes, Membrane; summary of the method: as §4

SMILES	IC50 [1]	ED50 (Mus musculus [2])	ED50 (Mus musculus [3])	PTZ protection (Mus musculus [4])	Imax (Rattus norvegicus [5])	TD50 [6]	EC50 [7]	Efficacy [8]	Slope [9]	IC50 [10]	IC50 [11]	IC50 [12]	Imax (Rattus norvegicus [13])	Imax (Rattus norvegicus [14])	Imax (Rattus norvegicus [15])	Slope [16]	IC50 [17]	IC50 [18]	Imax (Rattus norvegicus [19])	IC50 [20]
CC(=O)c1ccc(C#C[C@@]2(O)CC[C@@]3(C)[C@H](CC[C@@H]4[C@@H]3CC[C@]3(C)[C@@H](C(C)=O)CC[C@@H]43)C2)cc1	0.01 µM	7.4 mg/kg	8.2 mg/kg	75%	106%	10 mg/kg	0.0066 µM	0.94	1.2											
CC(=O)[C@H]1CC[C@H]2[C@@H]3CC[C@@H]4C[C@@](O)(C#Cc5ccc(C=O)cc5)CC[C@]4(C)[C@H]3CC[C@]12C				0%			0.031 µM	0.88		1.6 µM	0.067 µM	1.6 µM	54%	44%	54%	1.3				
CC(=O)[C@H]1CC[C@H]2[C@@H]3CC[C@@H]4C[C@@](O)(C#Cc5ccc(N)cc5)CC[C@]4(C)[C@H]3CC[C@]12C				13%			> 1 µM							17%			11.8 µM	0.096 µM	84%	
CC(=O)c1ccc(C#C[C@@]2(O)CC[C@H]3[C@H](CC[C@@H]4[C@@H]3CC[C@]3(C)[C@@H](C(C)=O)CC[C@@H]43)C2)cc1		9.2 mg/kg	2.8 mg/kg	100%	97%	13.2 mg/kg	0.0082 µM	0.91	1.4											
CC(=O)[C@H]1CC[C@H]2[C@@H]3CC[C@@H]4C[C@@](O)(C#Cc5ccc(N(C)C)cc5)CC[C@]4(C)[C@H]3CC[C@]12C	0.04 µM			50%	78%		0.018 µM	0.76	1.1											
CC(=O)c1cccc(C#C[C@@]2(O)CC[C@@]3(C)[C@H](CC[C@@H]4[C@@H]3CC[C@]3(C)[C@@H](C(C)=O)CC[C@@H]43)C2)c1				0%										34%	65%		1.5 µM	0.045 µM		
CC(=O)[C@H]1CC[C@H]2[C@@H]3CC[C@@H]4C[C@@](O)(C#Cc5ccccc5O)CC[C@]4(C)[C@H]3CC[C@]12C				0%			0.34 µM	0.51	1.6		0.082 µM			30%	57%					5.1 µM
